A selection: hits, their analogues and other compounds. The true share with any hit is near 2%.
TRPML3 ag = agonists of human TRPML3 channel. Q8TDD5. activation, % at 3 µM. HEK293 TRPML3-YFP, Fluo-8 calcium fluorescence; 100% = the carbachol control signal. 220,000 tested, 0.29% active;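 active means activation above its plate's cutoff, the mean activation of the plate's test wells plus 3 SD, cut at about 12% in these data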
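Test system – HEK293 line with stable expression of human TRPML3-YFP channel · Control set – carbachol 87 µM final as high control (100%), DMSO as low control (0%) · Signal – Fluo-8 calcium dye fluorescence, ex 470-495, em 515-575 nm · Incubation – 1-h 37 °C dye load, 5-s basal, 120-s post-compound reads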
GPR7 antagonist = blocks human GPR7 receptor signaling; P48145; GPR7-expressing cells, fluorescence antagonist assay; inhibition, % at 4.4 µM; 290,000 tested, 1.1% active; AID 1861; in the data active means inhibition above about 16%, passing the limit was not always enough;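 further: cells stimulated with the agonist NPW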
Target sequence (P48145 whole entry, looked up): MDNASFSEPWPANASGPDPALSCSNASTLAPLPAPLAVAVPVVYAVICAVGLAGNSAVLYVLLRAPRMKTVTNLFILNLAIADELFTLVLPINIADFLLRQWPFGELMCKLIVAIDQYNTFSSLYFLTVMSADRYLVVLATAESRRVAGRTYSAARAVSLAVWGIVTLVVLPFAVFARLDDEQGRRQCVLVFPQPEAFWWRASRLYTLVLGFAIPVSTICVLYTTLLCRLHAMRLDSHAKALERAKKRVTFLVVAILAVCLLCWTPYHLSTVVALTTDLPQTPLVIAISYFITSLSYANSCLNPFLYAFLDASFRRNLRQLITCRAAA
CRFR2-BP antag = blocks CRF-induced signaling of the CRF-BP/CRF-R2 complex; HEK293 CRF-R2/CRF-BP, CRF-induced calcium fluorescence; inhibition, % at 11.8 µM; 350,000 tested, 0.59% active;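 active means inhibition of the ligand-induced calcium signal above about 50% at the single tested concentration, limit read from the data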
CRFR2-BP ag = CRF-BP/CRF-R2 complex agonism. activation, % at 13.2 µM. HEK293 CRF-R2/CRF-BP, calcium dye fluorescence (FLIPR); percent of saturating CRF peptide response. AID 588473. 350,000 tested, 0.46% active;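 active means activation of at least 50%, plus an integration ratio under a set limit after plate pattern correction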
TRPN1 ag = agonists of zebrafish TRPN1 channel; HEK293 zebrafish TRPN1-YFP, Fluo-8 calcium fluorescence; 100% = response to 87 µM carbachol; activation, % at 3 µM; 220,000 tested, 0.18% active; AID 1424;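 active means activation above its plate's cutoff, the mean activation of test wells on that plate plus 3 SD, cut at about 19% in these data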
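Material: zebrafish TRPN1-YFP in HEK293 cells. Doses: one dose of 3 µM, 0.3% DMSO. Incubation: dye 1 h 37 °C plus 30 min RT. Measured by: intracellular calcium fluorescence with Fluo-8.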
GPR7 antag conf = human GPR7 antagonism, confirmation assay | shares compounds with GPR7 antagonist | GPR7-expressing cells, calcium fluorescence antagonist mode | AID 1952 | 2,400 tested, 52% active | inhibition, % at 4.4 µM; in the data active means inhibition above about 24%;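 further: stimulated with the GPR7 agonist NPW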
MCHR1 antag = counter-screen for GPR7 antagonists: antagonists of human MCHR1; MCHR1-expressing cells, fluorescence antagonist assay; shares compounds with GPR7 antagonist; inhibition, % at 4.4 µM; 2,400 tested, 62% active; in the data active means inhibition above about 22%
Large screens that a line does not name were inactive (follow-up assays come after a bar, where shown).

CN(C(=O)COc1ccc(Cl)cc1Cl)C1(C)CCS(=O)(=O)C1 (configuration not stated)	none (no result: TRPML3 ag, GPR7 antagonist, TRPN1 ag)
CC(=O)C1=C(c2ccccc2)NC(=S)NC1c1cc(Cl)c(OC(C)C)c(Cl)c1 (configuration not stated)	GPR7 antagonist 29 | GPR7 antag conf 56 | MCHR1 antag 57
CCCCNc1c2c3c(cccc3n(C)c1=O)C(=O)c1ccccc1-2	TRPML3 ag 46.2, GPR7 antagonist 21.0, CRFR2-BP ag 239.2, TRPN1 ag 81.3 | GPR7 antag conf 64.7 | MCHR1 antag 81.4
CN(Cc1cccs1)C(=O)CCCc1c[nH]c2ccccc12	TRPML3 ag 32, GPR7 antagonist 33, TRPN1 ag 32 | GPR7 antag conf 33 | MCHR1 antag 45
Cc1cc(OCC(=O)NCc2ccncc2)c2c(C)cc(=O)oc2c1	none (no result: TRPML3 ag, TRPN1 ag)
Cc1nc(C)c(C(=O)Nc2ccccc2)s1	GPR7 antagonist 22 | GPR7 antag conf inactive | MCHR1 antag inactive
CC(C)CS(=O)(=O)C1=NN2C(=N)/C(=C\c3ccc(OC(=O)c4ccco4)cc3)C(=O)N=C2S1	GPR7 antagonist 43 (no result: TRPML3 ag, TRPN1 ag) | GPR7 antag conf 42 | MCHR1 antag 34
CN1OC[C@@H]2CN(Cc3cc(Cl)cc(Cl)c3)[C@H](c3cccc(-c4ccccc4)c3)C[C@@H]21	none (no result: TRPML3 ag, GPR7 antagonist, TRPN1 ag)
C[C@]12C=C[C@H](O)CC1=CCC1C2CC[C@@]2(C)C1CCC21OCCO1 (some centres not stated)	none (no result: TRPML3 ag, GPR7 antagonist, TRPN1 ag)
CNCCCOc1ccc(Cl)cc1C(C)(C)C	GPR7 antagonist 24.5 | GPR7 antag conf 41.0 | MCHR1 antag 47.5
Clc1ccc(-c2csc(=Nc3cccnc3)n2CCCn2ccnc2)cc1Cl	GPR7 antagonist 27.8 | GPR7 antag conf 28.5 | MCHR1 antag 39.8
Cc1c(Cl)ccc(S(=O)(=O)N2CCN(C)CC2)c1Cl	none (no result: TRPML3 ag, GPR7 antagonist, TRPN1 ag)
COc1cccc(CN2CCN(C(=O)Nc3ccc([N+](=O)[O-])cc3)CC2)c1	GPR7 antagonist 29.3 | GPR7 antag conf 40.6 | MCHR1 antag 67.6
O=C(Cc1ccccc1)Nc1ccccc1N1CCOCC1	none
COc1ccc(C2CC(c3cccc(OC)c3)n3nc(N)nc3N2)cc1 (configuration not stated)	GPR7 antagonist 39.3 | GPR7 antag conf inactive | MCHR1 antag inactive
O=C(CNS(=O)(=O)c1ccccc1)OCC(=O)c1ccccc1Cl	none (no result: TRPML3 ag, TRPN1 ag)
CCN1/C(=C\C=C2\C(=O)N(C)C(=S)N2C)Sc2ccccc21	none
CC(=O)c1ccc(OC(C)c2nc3ccccc3s2)cc1 (configuration not stated)	none (no result: TRPML3 ag, TRPN1 ag)
CSc1ncccc1C(=O)OCC(=O)c1ccccc1	none
O=C(/C=C/c1ccc(Cl)cc1)Nc1ccc(CN2CCOCC2)cc1	GPR7 antagonist 27.9 | GPR7 antag conf 36.4 | MCHR1 antag 55.4
CCN(CC(=O)Nc1c(F)cccc1F)C(=O)c1ccc(Cl)c(S(=O)(=O)N2CCCCC2)c1	GPR7 antagonist 35 (no result: TRPML3 ag, TRPN1 ag) | GPR7 antag conf inactive | MCHR1 antag 49
COc1ccc2nc(C)cc(Nc3ccc(C)cc3)c2c1	none (no result: TRPML3 ag, TRPN1 ag)
COc1ccc(S(=O)(=O)N2CCN(CC(=O)Nc3cccc(OC)c3)CC2)cc1	GPR7 antagonist 34.5 (no result: TRPML3 ag, TRPN1 ag) | GPR7 antag conf 25.1 | MCHR1 antag inactive
COc1ccccc1CNCC(c1ccccc1)c1ccccc1	GPR7 antagonist 41.6 (no result: TRPML3 ag, CRFR2-BP antag, CRFR2-BP ag, TRPN1 ag) | GPR7 antag conf 45.7 | MCHR1 antag 33.8
Cc1nn(C)c(C)c1S(=O)(=O)N(CC(=O)NCCCN1CCC(C)CC1)c1ccc(C(C)C)cc1	none (no result: TRPML3 ag, TRPN1 ag)
Cc1cc(C=C2C(=O)c3ccccc3C2=O)c(C)n1-c1ccc(Cl)cc1	none
CCOc1ccc(C(=O)Nc2c3c(nn2-c2ccc(C)cc2)CS(=O)C3)cc1OCC (configuration not stated)	none
COc1cccc(CN(C)C(=O)c2cc(COc3ccc(-n4cncn4)cc3)on2)c1	none (no result: TRPML3 ag, TRPN1 ag)
COC(=O)c1ccccc1NC(=O)CCCN1C(=O)C(c2ccccc2)Oc2cccnc21 (configuration not stated)	none (no result: TRPML3 ag, TRPN1 ag)
NCC1CC2c3ccccc3C1c1ccccc12 (configuration not stated)	none (no result: TRPML3 ag, TRPN1 ag)
COc1cccc2c1C(=N)c1c(O)c3c(c(O)c1C2=O)CC(O)(C(C)=O)CC3OC1CC(N)C(O)C(C)O1 (configuration not stated)	none (no result: TRPML3 ag, GPR7 antagonist, TRPN1 ag)
CCc1ccc(Cn2nnc(C(=O)NCc3ccccc3OC)c2N)cc1	GPR7 antagonist 24.8 | GPR7 antag conf inactive | MCHR1 antag inactive
CCCS(=O)(=O)c1ccc(COC(=O)Cc2ccc([N+](=O)[O-])cc2)cc1	GPR7 antagonist 28 (no result: TRPML3 ag, TRPN1 ag) | GPR7 antag conf 25 | MCHR1 antag 25
O=C(Nc1ccccc1N1CCN(c2ccccc2)CC1)c1ccccc1	GPR7 antagonist 22.2 | GPR7 antag conf inactive | MCHR1 antag 45.0
COc1ccc(C(=O)/C=C/N(C)C)cc1	GPR7 antagonist 27 | GPR7 antag conf inactive | MCHR1 antag inactive
O=C(NCC(O)CO)c1ccc2[nH]c3ccccc3c2c1 (configuration not stated)	GPR7 antagonist 25.8 | GPR7 antag conf inactive | MCHR1 antag inactive
CC(C)COCC(CN(Cc1ccccc1)c1ccccc1)N1CCCC1 (configuration not stated)	GPR7 antagonist 46 | GPR7 antag conf 48 | MCHR1 antag 31
Cc1c(Br)c([N+](=O)[O-])nn1CC(=O)NC1CCCCCC1	none (no result: TRPML3 ag, TRPN1 ag)
CCCCN(C(=O)c1cc(Cl)nc2ccccc12)c1c(N)n(Cc2ccccc2)c(=O)[nH]c1=O	none (no result: TRPML3 ag, GPR7 antagonist, TRPN1 ag)
CCC1CCCCN1C(=O)c1sc2nc(C)nc(N(CC)CC)c2c1C (configuration not stated)	GPR7 antagonist 25 | GPR7 antag conf inactive | MCHR1 antag inactive
CC(=O)c1ccc(N2CCN(CC(O)COC(c3ccccc3)c3ccccc3)CC2)cc1 (configuration not stated)	GPR7 antagonist 27 (no result: TRPML3 ag, TRPN1 ag) | GPR7 antag conf 35 | MCHR1 antag 34
Cc1c(Cl)ccc2c1NC(=O)[C@]21N[C@@H](Cc2ccccc2)[C@H]2C(=O)N(c3ccc(F)cc3)C(=O)[C@H]21	GPR7 antagonist 36 | GPR7 antag conf 67 | MCHR1 antag 69
COc1cc(CNCc2ccccn2)ccc1OCc1ccc(Cl)c(Cl)c1	GPR7 antagonist 24 | GPR7 antag conf inactive | MCHR1 antag 68
O=C(c1ccccc1)c1ccc[nH]1	none (no result: TRPML3 ag, GPR7 antagonist, TRPN1 ag)
CCC(C)NC(=O)CN1C(=O)CSc2ccc(S(=O)(=O)N3CCCC3)cc21 (configuration not stated)	none (no result: TRPML3 ag, TRPN1 ag)
O=C(Cc1ccc([N+](=O)[O-])cc1)OCc1ccc([N+](=O)[O-])cc1	GPR7 antagonist 44 (no result: TRPML3 ag, TRPN1 ag) | GPR7 antag conf 29 | MCHR1 antag 64

Source: PubChem (several laboratories)
